Bioassay records from PubChem.
This is a sample that favours compounds with a hit; in the whole collection about 3.2% have one here.
DSG3 Ab inh: inhibitors of pemphigus antibody binding to human desmoglein-3 | 0.48% of 310,000 active | AID 588358 | binding (percent of control), % at 10 µM | DSG3-coupled beads, scFv-anti-DSG3-GFP binding, flow cytometry; stronger effect = lower value | P32926;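 active = binding more than 3 SD below its plate's average and above zero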;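 also: hits lower antibody fragment binding to DSG3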
UBC13 inh: inhibitors of human UBC13 polyubiquitin chain formation | P61088 | TR-FRET | inhibition, % at 20 µM | 0.47% of 330,000 active; in the data active = inhibition above about 45%, passing the limit was not always enough
MEKK3 PB1 HTS: raises or lowers MEK5 binding to the human MEKK3 PB1 domain; binding response (% of control), % at 10 µM; Q99759; AID 1529; 1.4% of 290,000 active; bead-based flow cytometry, Alexa488-MEK5 binding to MEKK3; actives lie on both sides; 0 = blocked by unlabeled MEK5, 100 = vehicle;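 active = binding response more than 3 SD above or below the average of its plate-row segment, actives on both sides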;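 also: Alexa488 bead fluorescence after subtracting the streptavidin-only scavenger bead signal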
Apaf1 inhib: human Apaf-1 inhibition; reconstituted apoptosome caspase-3 activity, DEVD-Rh110 fluorescence; O14727; 0.71% of 330,000 active; AID 489030; inhibition, % at 20 µM; active = inhibition of at least 40% at 20 µM;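 also: plate controls were DMSO wells for no effect and DEVD-CHO caspase inhibitor wells for full effect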
Target sequence (O14727 whole entry, looked up): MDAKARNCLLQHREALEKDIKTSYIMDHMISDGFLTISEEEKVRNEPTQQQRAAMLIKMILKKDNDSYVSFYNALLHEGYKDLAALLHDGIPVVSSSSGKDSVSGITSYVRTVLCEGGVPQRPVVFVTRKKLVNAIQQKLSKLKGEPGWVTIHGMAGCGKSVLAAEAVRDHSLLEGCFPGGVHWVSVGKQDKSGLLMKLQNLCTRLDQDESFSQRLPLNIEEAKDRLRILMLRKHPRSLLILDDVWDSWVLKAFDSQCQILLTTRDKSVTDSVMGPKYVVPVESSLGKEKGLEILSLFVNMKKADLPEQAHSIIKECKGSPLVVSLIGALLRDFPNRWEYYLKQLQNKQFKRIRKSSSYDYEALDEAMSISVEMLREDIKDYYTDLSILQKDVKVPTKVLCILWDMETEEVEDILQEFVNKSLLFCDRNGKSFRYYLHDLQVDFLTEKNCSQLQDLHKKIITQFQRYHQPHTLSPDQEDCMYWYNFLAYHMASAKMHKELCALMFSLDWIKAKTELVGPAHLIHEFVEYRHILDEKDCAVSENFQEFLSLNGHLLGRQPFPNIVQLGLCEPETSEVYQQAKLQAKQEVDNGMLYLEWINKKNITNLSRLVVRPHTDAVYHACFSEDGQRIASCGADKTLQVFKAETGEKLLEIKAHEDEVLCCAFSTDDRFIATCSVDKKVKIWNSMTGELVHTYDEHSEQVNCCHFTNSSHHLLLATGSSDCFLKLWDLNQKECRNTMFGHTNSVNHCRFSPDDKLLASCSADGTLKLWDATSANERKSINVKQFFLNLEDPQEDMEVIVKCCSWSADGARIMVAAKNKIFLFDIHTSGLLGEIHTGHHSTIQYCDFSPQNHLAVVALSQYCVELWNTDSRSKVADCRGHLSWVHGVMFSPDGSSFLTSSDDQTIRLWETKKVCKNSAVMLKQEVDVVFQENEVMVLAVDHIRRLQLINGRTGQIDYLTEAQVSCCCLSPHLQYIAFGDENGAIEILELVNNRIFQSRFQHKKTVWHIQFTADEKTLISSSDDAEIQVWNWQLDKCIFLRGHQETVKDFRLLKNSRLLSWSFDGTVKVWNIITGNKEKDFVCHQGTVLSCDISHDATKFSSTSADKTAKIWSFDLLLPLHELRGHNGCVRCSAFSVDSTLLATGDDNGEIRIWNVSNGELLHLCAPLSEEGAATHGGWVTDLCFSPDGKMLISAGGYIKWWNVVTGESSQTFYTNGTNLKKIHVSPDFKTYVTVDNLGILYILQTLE
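Medium: Hepes buffer, pH 7.5 / System: biochemical Apaf-1 apoptosome reconstitution / Measured by: Rh110 fluorescence, excitation 480 nm, emission 540 nm / Times: compound with Apaf-1, dATP, procaspase-3 30 min, then 50 min reaction, room temperature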
MEKK2 mut-MEK5: signal of MEK5 binding to mutant human MEKK2 PB1 domain; bead flow cytometry, Alexa488-MEK5 binding to MEKK2 mutant; percent response, % at 10 µM; 0.35% of 290,000 active; AID 1530; in the data active = percent response above about 24%, passing the limit was not always enough
MEKK2wt PB1 HTS: raises or lowers MEK5 binding to wildtype human MEKK2 PB1 domain; Q9Y2U5; binding response (% of control), % at 10 µM; 1.1% of 290,000 active; bead flow cytometry, Alexa488-MEK5 binding to MEKK2 WT; actives lie on both sides; in the data active = binding response below about 67% or above about 130%
MEKK2wt confirm: raises or lowers MEK5 binding to wildtype human MEKK2, retest; shares compounds with MEKK3 PB1 HTS; bead flow cytometry, Alexa488-MEK5 binding to MEKK2 WT; actives lie on both sides; binding response (% of control), % at 10 µM; 2.4% of 5,900 active; AID 1892; in the data active = binding response below about 16% or above about 210%; inactive = in between
MEKK2mut confirm: signal of MEK5 binding to mutant human MEKK2, retest | shares compounds with MEKK3 PB1 HTS | percent response, % at 10 µM | 2% of 5,900 active | bead flow cytometry, Alexa488-MEK5 binding to MEKK2 mutant; in the data active = percent response mostly above about 71%, no sharp cut-off; inactive = mostly below about 38%;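 also: higher means compound restores mutant binding toward wildtype level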
MEKK3-MEK5 inh: MEKK3-MEK5 PB1 inhibition, single concentration confirmation | shares compounds with MEKK3 PB1 HTS | bead flow cytometry, Alexa488-MEK5 binding to MEKK3; stronger effect = lower value | binding response (% of control), % at 10 µM | 1.8% of 5,900 active | AID 1894;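 active = binding response below 72% of control, or above a set upper limit, though filed actives all read lower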;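 also: 100% = DMSO only wells and 0% = binding blocked by excess unlabeled MEK5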
An asterisk follows results filed as active; u = inconclusive; x = no result shown; [ ] = dose if it differs, or a comment.

SMILES	DSG3 Ab inh	UBC13 inh	MEKK3 PB1 HTS	Apaf1 inhib	MEKK2 mut-MEK5	MEKK2wt PB1 HTS	MEKK2wt confirm	MEKK2mut confirm	MEKK3-MEK5 inh
COc1cc(Br)ccc1C1CC(=O)C(C)C(c2ccc(Br)cc2OC)N1 (stereo unspecified)	102	-5	102	24	5	102	x	x	x
CSc1nnc(-c2ccco2)n1-c1ccccc1	110	7	123*	-4	12	124	109	5	105
CCOC(=O)N1CCC(N2C(=O)c3ccccc3C2Nc2ccc(C)cc2)CC1 (stereo unspecified)	104	0	108	10	6	112	x	x	x
CCc1nnc(NC(=O)CSc2ccc(-c3ccccc3OC)nn2)s1	114	12	67*[inhibitor]	-10	-3	83	97	-3	100
CC(C)Oc1ccc(C(=O)N2CCCc3ccccc32)cc1	105	5	123*	10	7	117	102	2	105
CCCCCOc1ccc2oc(=O)c3c(c2c1)CCCN3C(=O)CN1CCCC(C(=O)OCC)C1 (stereo unspecified)	102	5	2.0*[inhibitor]	38	-14	2.0*[inhibitor]	96	-2	102
CC(=O)c1ccc(NC(=O)CN2C(=O)NC3(CCc4ccccc43)C2=O)cc1 (stereo unspecified)	u	1	x	-6	x	x	x	x	x
Cc1ccccc1NS(=O)(=O)c1ccc(C(=O)NCc2ccccc2CN2CCCC2)cc1	119	x	x	x	x	x	x	x	x
Cc1ccc(C)c2[nH]c(=O)c(CN(CC3CCCO3)C(=S)NCc3ccco3)cc12 (stereo unspecified)	100	14	129*	-6	29	116	101	5	104
Cc1ccc([C@@H]2[C@@H]3C(=O)N(C)C(=O)[C@@H]3[C@]3(C)C(=O)N(Cc4ccc(-c5ccccc5)cc4)CC(=O)N23)o1	92	3	101	0	9	111	x	x	x
COc1ccc(CNC(=O)c2cc(S(=O)(=O)N3CCCCC3)ccc2N2CCOCC2)cc1OC	104	x	x	x	x	x	x	x	x
O=c1c2ccccc2c(C=NC2CCN(Cc3ccccc3)CC2)c(O)n1Cc1ccc2c(c1)OCO2	x	-9	101	21	18	154*	156	20	96
CCc1ccc(OCC(=O)Nc2ccc3oc(=O)ccc3c2)cc1	x	4	103	3	0	98	x	x	x
CC(=O)c1ccsc1-c1c(C)cc2oc(=O)cc(-c3ccccc3)c2c1C	101	x	x	25	x	x	x	x	x
COC(=O)c1[nH]c2cc(OC)ccc2c1NC(=O)CCN1CCSCC1	107	-6	124*	8	7	125	98	2	100
COc1cc(/C=C/C(=O)OCC(=O)NC2CCCCCCC2)ccc1O	114	-5	x	1	x	x	x	x	x
O=C(NNC(=O)c1ccccc1-n1cccc1)c1cccnc1	97	x	x	x	x	x	x	x	x
CCOC(=O)c1sc(NC(=O)CSc2nc3c(c(=O)n2-c2ccc(C)cc2)SCC3)c(C(=O)OCC)c1C	92	-14	71*[inhibitor]	10	8	73	95	7	101
CC1CN(C(=O)COc2ccc3c(-c4ccccc4)cc(=O)oc3c2)CC(C)O1 (stereo unspecified)	x	2	x	-1	x	x	x	x	x
OC(COc1ccc(CNCCc2ccccc2F)cc1)CN1CCCCC1 (stereo unspecified)	111	7	102	14	58*	168*	140	15	109
Cc1ccsc1C(=O)Nc1ccc2c(c1)OCCO2	109	-2	138*	-8	0	106	106	3	105
COC(=O)c1sccc1NC(=O)c1ccc(C)o1	105	3	0.0*[inhibitor]	20	-21	-1.0*[inhibitor]	92	-2	99
O=c1[nH]c(/C=C/c2ccccc2[N+](=O)[O-])nc2ccccc12	110	-20	132*	5	0	110	89	-5	89
O=C(CN1C(=O)NC2(CCCCCC2)C1=O)N1CCC(Cc2ccccc2)CC1	109	4	3.0*[inhibitor]	20	-1	3.0*[inhibitor]	99	-4	96
Oc1c(C=Nc2cccc3cccnc23)sc2ccccc12	x	-238	82	20	-14	50*[inhibitor]	62	-24	89
SMILES	DSG3 Ab inh	UBC13 inh	MEKK3 PB1 HTS	Apaf1 inhib	MEKK2 mut-MEK5	MEKK2wt PB1 HTS	MEKK2wt confirm	MEKK2mut confirm	MEKK3-MEK5 inh
CN(CCOc1ccccc1)C(=O)c1ccc(Cl)c(S(=O)(=O)N2CCCCC2)c1	100	-8	x	21	x	x	x	x	x
COc1ccc(Cl)cc1NC(=O)CN(C)C(=O)c1ccc(N2CCCCCC2)c([N+](=O)[O-])c1	118	-12	x	18	x	x	x	x	x
CC(=O)Nc1nc(C)c(C(C)=O)s1	101	-4	2.0*[inhibitor]	-2	-16	3.0*[inhibitor]	106	8	105
Cc1ccc(-n2c(-c3cccs3)nc3nc4ccccc4nc32)cc1	x	22	122	11	-1	91	x	x	x
Cc1ccc2c(-c3csc(N)n3)c[nH]c2c1	x	-27	87	26	-3	88	x	x	x
Cc1c(C(=O)N(C)C2CC(C)(C)NC(C)(C)C2)oc2c(F)cccc12	102	6	101	5	-6	99	x	x	x
O=C(COC(=O)CSc1ccc(Cl)cc1)NCCc1ccccc1	97	6	x	13	x	x	x	x	x
CCOC(=O)CC(S(=O)(=O)c1ccccc1)S(=O)(=O)c1ccccc1	107	x	x	x	x	x	x	x	x
CC(C)(C)c1ccc(C(=O)NCc2ccc(Cl)cc2)cc1	86	-6	117	-5	11	116	x	x	x
COC(=O)c1sc(-c2ccc(Cl)cc2)cc1NC(=O)c1ccccc1C(=O)O	x	-6	66*[inhibitor]	5	-14	67	104	3	105
COc1ccc(NC(=O)c2nc3ccccc3s2)cc1	95	7	94	-1	-4	94	x	x	x
COc1ccccc1-c1ccc(SCc2cccc(F)c2)nn1	x	1	101	-9	-3	97	x	x	x
COc1ccccc1CNC(=O)c1ccc(N2CCOCC2)c([N+](=O)[O-])c1	101	-4	44*[inhibitor]	2	-19	53	104	3	110
CN1CCN(C(=O)CSc2ccc(Cl)cc2)CC1	93	1	75*[inhibitor]	-1	-13	71	97	-5	99
